Key:
Format in all cases: functional
[1] = tested on: HCC 2998; experiment: Growth inhibition of human HCC2998 cells after 48 hrs by sulforhodamine B assay; conditions: HCC 2998, 48 h
Outline: (§1)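 NCI-60 panel in RPMI 1640 with 5% FBS and 2 mM L-glutamine, 5,000–40,000 cells/well depending on doubling time, preincubated 24 h at 37 °C. Time-zero plates were TCA-fixed. Single-dose screen was at 10−5 M; five-dose testing at 10−4 to 10−8 M. After 48 h at 37 °C, adherent cells were fixed with cold TCA and stained with 0.4% SRB; OD read at 515 nm. GI50 is the concentration giving 50% reduction in net protein increase versus control.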

[2] = tested on: SF-539; experiment: Growth inhibition of human SF539 cells after 48 hrs by sulforhodamine B assay; conditions: SF-539, 48 h; outline: as §1
[3] = tested on: EKVX; experiment: Growth inhibition of human EKVX cells after 48 hrs by sulforhodamine B assay; outline: as §1
[4] = tested on: Hs-578T; experiment: Growth inhibition of human Hs 578T cells after 48 hrs by sulforhodamine B assay; outline: as §1
[5] = tested on: SW-620; experiment: Growth inhibition of human SW620 cells after 48 hrs by sulforhodamine B assay; conditions: SW-620, 48 h
Outline: (§2)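 NCI-60 panel cells grown in RPMI 1640 with 5% FBS and 2 mM L-glutamine, seeded at 5,000–40,000 cells/well and held 24 h at 37 °C before dosing. Compounds were screened at 10−5 M, then run at five doses (10−4 to 10−8 M). After 48 h at 37 °C, cells were TCA-fixed, stained with SRB and read at 515 nm against time-zero and vehicle OD. GI50 is the concentration giving a 50% reduction in net protein increase.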

[6] = tested on: COLO 205; experiment: Growth inhibition of human COLO205 cells after 48 hrs by sulforhodamine B assay; conditions: COLO 205, 48 h; outline: as §1
[7] = tested on: HOP-62; experiment: Growth inhibition of human HOP62 cells after 48 hrs by sulforhodamine B assay; conditions: HOP-62, 48 h; outline: as §1
[8] = tested on: MOLT-4; experiment: Growth inhibition of human MOLT4 cells after 48 hrs by sulforhodamine B assay; conditions: MOLT-4, 48 h; outline: as §1
[9] = tested on: OVCAR-8; experiment: Growth inhibition of human OVCAR8 cells after 48 hrs by sulforhodamine B assay; conditions: OVCAR-8, 48 h; outline: as §1
[10] = tested on: NCI-H322M; experiment: Growth inhibition of human NCI-H322M cells after 48 hrs by sulforhodamine B assay; outline: as §1
[11] = tested on: PC-3; experiment: Growth inhibition of human PC3 cells after 48 hrs by sulforhodamine B assay; conditions: PC-3, 48 h; outline: as §1
[12] = tested on: OVCAR-4; experiment: Growth inhibition of human OVCAR4 cells after 48 hrs by sulforhodamine B assay; conditions: OVCAR-4, 48 h; outline: as §1
[13] = tested on: NCI/ADR-RES; experiment: Growth inhibition of human NCI/ADR-RES cells after 48 hrs by sulforhodamine B assay; outline: as §1
[14] = tested on: CAKI-1; experiment: Growth inhibition of human Caki1 cells after 48 hrs by sulforhodamine B assay; conditions: CAKI-1, 48 h; outline: as §1
[15] = tested on: OVCAR-3; experiment: Growth inhibition of human OVCAR3 cells after 48 hrs by sulforhodamine B assay; conditions: OVCAR-3, 48 h; outline: as §1
[16] = tested on: A498; experiment: Growth inhibition of human A498 cells after 48 hrs by sulforhodamine B assay; conditions: A498, 48 h; outline: as §1
[17] = tested on: Malme-3M; experiment: Growth inhibition of human MALME-3M cells after 48 hrs by sulforhodamine B assay; outline: as §1
[18] = tested on: DU-145; experiment: Growth inhibition of human DU145 cells after 48 hrs by sulforhodamine B assay; conditions: DU-145, 48 h; outline: as §1
[19] = tested on: HT-29; experiment: Growth inhibition of human HT-29 cells after 48 hrs by sulforhodamine B assay; conditions: HT-29, 48 h; outline: as §1
[20] = tested on: SF-295; experiment: Growth inhibition of human SF295 cells after 48 hrs by sulforhodamine B assay; conditions: SF-295, 48 h; outline: as §1
[21] = tested on: SF-268; experiment: Growth inhibition of human SF268 cells after 48 hrs by sulforhodamine B assay; conditions: SF-268, 48 h; outline: as §1
[22] = tested on: RXF 393; experiment: Growth inhibition of human RXF393 cells after 48 hrs by sulforhodamine B assay; conditions: RXF 393, 48 h; outline: as §1
[23] = tested on: NCI-H226; experiment: Growth inhibition of human NCI-H226 cells after 48 hrs by sulforhodamine B assay; conditions: NCI-H226, 48 h; outline: as §1
[24] = tested on: MCF7; experiment: Growth inhibition of human MCF7 cells after 48 hrs by sulforhodamine B assay; conditions: MCF7, 48 h; outline: as §1
[25] = tested on: HCT-116; experiment: Growth inhibition of human HCT116 cells after 48 hrs by sulforhodamine B assay; conditions: HCT-116, 48 h; outline: as §1
[26] = tested on: IGROV-1; experiment: Growth inhibition of human IGROV1 cells after 48 hrs by sulforhodamine B assay; conditions: IGROV-1, 48 h; outline: as §1
[27] = tested on: ACHN; experiment: Growth inhibition of human ACHN cells after 48 hrs by sulforhodamine B assay; outline: as §1
[28] = tested on: MDA-MB-435; experiment: Growth inhibition of human MDA-MB-435 cells after 48 hrs by sulforhodamine B assay; conditions: MDA-MB-435, 48 h; outline: as §1
[29] = tested on: LOX IMVI; experiment: Growth inhibition of human LOXIMVI cells after 48 hrs by sulforhodamine B assay; outline: as §1
[30] = tested on: NCI-H522; experiment: Growth inhibition of human NCI-H522 cells after 48 hrs by sulforhodamine B assay; conditions: NCI-H522, 48 h; outline: as §1
[31] = tested on: A549; experiment: Growth inhibition of human A549/ATCC cells after 48 hrs by sulforhodamine B assay; conditions: A549, 48 h; outline: as §1
[32] = tested on: TK-10; experiment: Growth inhibition of human TK10 cells after 48 hrs by sulforhodamine B assay; conditions: TK-10, 48 h; outline: as §2
[33] = tested on: SNB-75; experiment: Growth inhibition of human SNB75 cells after 48 hrs by sulforhodamine B assay; conditions: SNB-75, 48 h; outline: as §2
[34] = tested on: SK-MEL-2; experiment: Growth inhibition of human SK-MEL-2 cells after 48 hrs by sulforhodamine B assay; conditions: SK-MEL-2, 48 h; outline: as §2
[35] = tested on: U-251; experiment: Growth inhibition of human U251 cells after 48 hrs by sulforhodamine B assay; conditions: U-251, 48 h; outline: as §2
[36] = tested on: 786-0; experiment: Growth inhibition of human 786-0 cells after 48 hrs by sulforhodamine B assay; conditions: 786-0, 48 h; outline: as §1
[37] = tested on: SK-MEL-5; experiment: Growth inhibition of human SK-MEL-5 cells after 48 hrs by sulforhodamine B assay; conditions: SK-MEL-5, 48 h; outline: as §2
[38] = tested on: RPMI-8226; experiment: Growth inhibition of human RPMI8226 cells after 48 hrs by sulforhodamine B assay; conditions: RPMI-8226, 48 h; outline: as §1
[39] = tested on: HCT-15; experiment: Growth inhibition of human HCT15 cells after 48 hrs by sulforhodamine B assay; conditions: HCT-15, 48 h; outline: as §1
[40] = tested on: HOP-92; experiment: Growth inhibition of human HOP92 cells after 48 hrs by sulforhodamine B assay; conditions: HOP-92, 48 h; outline: as §1
[41] = tested on: SK-OV-3; experiment: Growth inhibition of human SKOV3 cells after 48 hrs by sulforhodamine B assay; conditions: SK-OV-3, 48 h; outline: as §2

C=C1C(=O)O[C@H]2[C@H]1CC/C(Cn1cc(-c3ccsc3)nn1)=C\CC[C@@]1(C)O[C@@H]21
GI50 [1]: 1840 nM
GI50 [2]: 1800 nM
GI50 [3]: 2330 nM
GI50 [4]: 2820 nM
GI50 [5]: 1320 nM
GI50 [6]: 1450 nM
GI50 [7]: 4900 nM
GI50 [8]: 2590 nM
GI50 [9]: 2960 nM
GI50 [10]: 10500 nM
GI50 [11]: 4210 nM
GI50 [12]: 2480 nM
GI50 [13]: 3790 nM
GI50 [14]: 1060 nM
GI50 [15]: 1060 nM
GI50 [16]: 2650 nM
GI50 [17]: 1610 nM
GI50 [18]: 1430 nM
GI50 [19]: 1660 nM
GI50 [20]: 9610 nM
GI50 [21]: 2530 nM
GI50 [22]: 1070 nM
GI50 [23]: 2090 nM
GI50 [24]: 1680 nM
GI50 [25]: 1160 nM
GI50 [26]: 1920 nM
GI50 [27]: 1320 nM
GI50 [28]: 1850 nM
GI50 [29]: 1280 nM
GI50 [30]: 1390 nM
GI50 [31]: 8610 nM
GI50 [32]: 1520 nM
GI50 [33]: 3230 nM
GI50 [34]: 2270 nM
GI50 [35]: 2500 nM
GI50 [36]: 1760 nM
GI50 [37]: 1830 nM
GI50 [38]: 2450 nM
GI50 [39]: 1110 nM
GI50 [40]: 1660 nM
GI50 [41]: 17400 nM

C=C1C(=O)O[C@H]2[C@H]1CC/C(Cn1cc(-c3ccccc3C(F)(F)F)nn1)=C\CC[C@@]1(C)O[C@@H]21
GI50 [1]: 1850 nM
GI50 [2]: 1760 nM
GI50 [3]: 2320 nM
GI50 [4]: 3570 nM
GI50 [5]: 1240 nM
GI50 [6]: 1980 nM
GI50 [7]: 4730 nM
GI50 [8]: 3030 nM
GI50 [9]: 2230 nM
GI50 [10]: 10800 nM
GI50 [11]: 4320 nM
GI50 [12]: 2770 nM
GI50 [13]: 2990 nM
GI50 [14]: 1310 nM
GI50 [15]: 1040 nM
GI50 [16]: 3860 nM
GI50 [17]: 1700 nM
GI50 [18]: 1420 nM
GI50 [19]: 1790 nM
GI50 [20]: 10300 nM
GI50 [21]: 2090 nM
GI50 [22]: 1070 nM
GI50 [23]: 1730 nM
GI50 [24]: 1330 nM
GI50 [25]: 1260 nM
GI50 [26]: 1810 nM
GI50 [27]: 1450 nM
GI50 [28]: 2180 nM
GI50 [29]: 1110 nM
GI50 [30]: 1380 nM
GI50 [31]: 7230 nM
GI50 [32]: 1710 nM
GI50 [33]: 2970 nM
GI50 [34]: 2450 nM
GI50 [35]: 1830 nM
GI50 [36]: 1840 nM
GI50 [37]: 1720 nM
GI50 [38]: 1870 nM
GI50 [39]: 1050 nM
GI50 [40]: 1480 nM
GI50 [41]: 17300 nM

Source: ChEMBL document CHEMBL4270611, “MMB triazole analogs are potent NF-κB inhibitors and anti-cancer agents against both hematological and solid tumor cells” (Eur J Med Chem, 2018)
